Where “and” joins values, the source holds several entries; their conditions need not be identical. Equal entries are not always repeated.
Tested on: Fibroblast
Assay: Multiplex assay against human fibroblast
Type: toxicity, cell-based
In short: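 Cells stained live at seeding with Hoechst33342, BioTracker Green Microtubule Cytoskeleton Dye, MitoTracker Red and Annexin V Alexa Fluor 680 were imaged on a CQ1 microscope at 37°C and 5% CO2 after compound addition. Their classification by CellPathfinder machine-learning gating ran from Hoechst high-intensity objects versus normal cells, to healthy, pyknosed or fragmented nuclei among normal cells, to mitotic or apoptotic among pyknosed cells. Tubulin, mitochondrial-mass and membrane-permeability phenotypes are per cents of healthy-nucleus cells.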

[1] = 12 h, 1 µM, compound concentration 1 uM
[2] = 12 h, 10 µM, compound concentration 10 uM
[3] = 24 h, 1 µM, compound concentration 1 uM
[4] = 24 h, 10 µM, compound concentration 10 uM
[5] = 48 h, 1 µM, compound concentration 1 uM
[6] = 48 h, 10 µM, compound concentration 10 uM

`O=C(Nc1ccccc1Cl)c1cnc2ccc(C3CCNCC3)cn12.O=C(O)C(=O)O` was tested, and the “Population Fragmented Nuclei (%)” value [1] was 12.96% and 7.79%, the “Population Healthy Nuclei (%)” value [1] was 60.19% and 75.41% and the “Population Hoechst High Intensity Objects (%)” value [1] was 0%. For the same compound, the “Population Membrane Permeable-Phenotype (%)” value [1] was 1.54% and 2.72%, the “Population Mitochondria Different-Phenotype (%)” value [1] was 7.69% and 10.87% and the “Population Mitotic Cells (%)” value [1] was 93.1% and 73.17%. The “Population Normal (%)” value [1] was 100%, the “Population Pyknosed Nuclei (%)” value [1] was 26.85% and 16.8% and the “Population Tubulin-Different-Phenotype (%)” value [1] was 17.69% and 23.91%. For the same compound, the “Total Cell Count” value [1] was 216 and 244, the “Population Apoptotic (%)” value [2] was 16.33% and 20.48% and the “Population Healthy Nuclei (%)” value [2] was 62.09% and 63.64%. The “Population Hoechst High Intensity Objects (%)” value [2] was 0% and 0.43%, the “Population Membrane Permeable-Phenotype (%)” value [2] was 4.42% and 7.48% and the “Population Mitochondria Different-Phenotype (%)” value [2] was 17.7% and 21.09%. For the same compound, the “Population Mitotic Cells (%)” value [2] was 83.67% and 79.52%, the “Population Normal (%)” value [2] was 100% and 99.57% and the “Population Pyknosed Nuclei (%)” value [2] was 26.92% and 35.93%. For the same compound, the “Population Tubulin-Different-Phenotype (%)” value [2] was 40.71% and 57.82%, the “Total Cell Count” value [2] was 182 and 232 and the “Population Apoptotic (%)” value [3] was 14.29% and 25.71%. For the same compound, the “Population Fragmented Nuclei (%)” value [3] was 11.52% and 3.52%, the “Population Healthy Nuclei (%)” value [3] was 72.35% and 81.06% and the “Population Hoechst High Intensity Objects (%)” value [3] was 0%. The “Population Membrane Permeable-Phenotype (%)” value [3] was 4.46% and 3.8%, the “Population Mitochondria Different-Phenotype (%)” value [3] was 8.92% and 15.22% and the “Population Mitotic Cells (%)” value [3] was 85.71% and 74.29%. For the same compound, the “Population Normal (%)” value [3] was 100%, the “Population Pyknosed Nuclei (%)” value [3] was 16.13% and 15.42% and the “Population Tubulin-Different-Phenotype (%)” value [3] was 19.75% and 25.54%. The “Total Cell Count” value [3] was 217 and 227, the “Population Apoptotic (%)” value [4] was 35.29% and 37.66% and the “Population Healthy Nuclei (%)” value [4] was 67.43% and 62.44%. For the same compound, the “Population Hoechst High Intensity Objects (%)” value [4] was 0%, the “Population Membrane Permeable-Phenotype (%)” value [4] was 6.78% and 10.53% and the “Population Mitochondria Different-Phenotype (%)” value [4] was 28.81% and 18.05%. The “Population Mitotic Cells (%)” value [4] was 64.71% and 62.34%, the “Population Normal (%)” value [4] was 100% and the “Population Pyknosed Nuclei (%)” value [4] was 19.43% and 36.15%. The “Population Tubulin-Different-Phenotype (%)” value [4] was 49.15% and 60.9%, the “Total Cell Count” value [4] was 175 and 213 and the “Population Fragmented Nuclei (%)” value [5] was 11.26% and 5.24%. For the same compound, the “Population Healthy Nuclei (%)” value [5] was 79.73% and 81.22%, the “Population Hoechst High Intensity Objects (%)” value [5] was 0% and the “Population Membrane Permeable-Phenotype (%)” value [5] was 2.26% and 5.91%. For the same compound, the “Population Mitochondria Different-Phenotype (%)” value [5] was 7.91% and 2.15%, the “Population Mitotic Cells (%)” value [5] was 90% and 64.52% and the “Population Normal (%)” value [5] was 100%. The “Population Pyknosed Nuclei (%)” value [5] was 9.01% and 13.54%, the “Population Tubulin-Different-Phenotype (%)” value [5] was 12.43% and 28.49% and the “Total Cell Count” value [5] was 222 and 229. For the same compound, the “Population Apoptotic (%)” value [6] was 33.33% and 60.38%, the “Population Fragmented Nuclei (%)” value [6] was 10.9% and 1.94% and the “Population Healthy Nuclei (%)” value [6] was 75.64% and 63.87%. The “Population Hoechst High Intensity Objects (%)” value [6] was 0% and 0.64%, the “Population Mitochondria Different-Phenotype (%)” value [6] was 13.56% and 16.16% and the “Population Mitotic Cells (%)” value [6] was 66.67% and 39.62%. The “Population Normal (%)” value [6] was 100% and 99.36%, the “Population Pyknosed Nuclei (%)” value [6] was 13.46% and 34.19% and the “Population Tubulin-Different-Phenotype (%)” value [6] was 50.85% and 74.75%. The “Total Cell Count” value [6] was 156.

In the case of `Cc1cc(O)c(-c2ccc([C@@H](C)CN(C)C)cc2)c2c1[nH]c(=O)c1sccc12`, the “Population Healthy Nuclei (%)” value [1] was 67% and 56% and 55.08% and 75.51%, the “Population Hoechst High Intensity Objects (%)” value [1] was 7% and 2% and 0% and the “Population Membrane Permeable-Phenotype (%)” value [1] was 1% and 4% and 5.83% and 9.91%. For the same compound, the “Population Mitochondria Different-Phenotype (%)” value [1] was 17% and 12% and 18.45% and 20.72%, the “Population Mitotic Cells (%)” value [1] was 72.41% [middle of 4 runs] and the “Population Normal (%)” value [1] was 92% and 97% and 100%. For the same compound, the “Population Pyknosed Nuclei (%)” value [1] was 20% and 21% and 33.16% and 19.73%, the “Population Tubulin-Different-Phenotype (%)” value [1] was 44% and 52% and 26.21% and 40.54% and the “Total Cell Count” value [1] was 145 and 115 and 187 and 147. For the same compound, the “Population Apoptotic (%)” value [2] was 69% [middle of 4 runs], the “Population Healthy Nuclei (%)” value [2] was 63% and 55% and 58.38% and 64.17% and the “Population Hoechst High Intensity Objects (%)” value [2] was 6% and 5% and 0%. For the same compound, the “Population Membrane Permeable-Phenotype (%)” value [2] was 8.7% [middle of 4 runs], the “Population Mitochondria Different-Phenotype (%)” value [2] was 40% [middle of 4 runs] and the “Population Mitotic Cells (%)” value [2] was 30% and 75.86% and 55.84%. For the same compound, the “Population Normal (%)” value [2] was 93% and 94% and 100%, the “Population Pyknosed Nuclei (%)” value [2] was 29.44% [middle of 4 runs] and the “Population Tubulin-Different-Phenotype (%)” value [2] was 90% and 80% and 81.74% and 85.06%. The “Total Cell Count” value [2] was 146 and 137 and 197 and 240, the “Population Healthy Nuclei (%)” value [3] was 66% and 54% and 64.88% and 75% and the “Population Hoechst High Intensity Objects (%)” value [3] was 7% and 9% and 0%. For the same compound, the “Population Membrane Permeable-Phenotype (%)” value [3] was 0% and 1% and 5.5% and 9.26%, the “Population Mitochondria Different-Phenotype (%)” value [3] was 21.1% [middle of 4 runs] and the “Population Mitotic Cells (%)” value [3] was 54% and 47% and 85.37% and 84.62%. The “Population Normal (%)” value [3] was 92% and 90% and 100%, the “Population Pyknosed Nuclei (%)” value [3] was 21% and 16% and 24.4% and 18.06% and the “Population Tubulin-Different-Phenotype (%)” value [3] was 73% and 56% and 47.71% and 50.93%. For the same compound, the “Total Cell Count” value [3] was 119 and 111 and 168 and 144, the “Population Apoptotic (%)” value [4] was 57% [middle of 4 runs] and the “Population Healthy Nuclei (%)” value [4] was 65% and 51% and 52.84% and 54.55%. For the same compound, the “Population Hoechst High Intensity Objects (%)” value [4] was 3% and 8% and 0%, the “Population Membrane Permeable-Phenotype (%)” value [4] was 0% and 3% and 6.45% and 8.77% and the “Population Mitochondria Different-Phenotype (%)” value [4] was 42% and 34% and 53.76% and 42.11%. The “Population Mitotic Cells (%)” value [4] was 43.68% [middle of 4 runs], the “Population Normal (%)” value [4] was 96% and 91% and 100% and the “Population Pyknosed Nuclei (%)” value [4] was 34.66% [middle of 4 runs]. The “Population Tubulin-Different-Phenotype (%)” value [4] was 87% and 81% and 80.65% and 92.11%, the “Total Cell Count” value [4] was 122 and 124 and 176 and 209 and the “Population Apoptotic (%)” value [5] was 57% [middle of 4 runs]. The “Population Healthy Nuclei (%)” value [5] was 55% and 48% and 49.14% and 75.38%, the “Population Hoechst High Intensity Objects (%)” value [5] was 7% and 9% and 0% and the “Population Mitochondria Different-Phenotype (%)” value [5] was 20% [middle of 4 runs]. For the same compound, the “Population Mitotic Cells (%)” value [5] was 52% [middle of 4 runs], the “Population Normal (%)” value [5] was 92% and 90% and 100% and the “Population Pyknosed Nuclei (%)” value [5] was 24% and 20% and 28.57% and 19.23%. The “Population Tubulin-Different-Phenotype (%)” value [5] was 70% and 62% and 43.02% and 59.18%, the “Total Cell Count” value [5] was 118 and 103 and 175 and 130 and the “Population Apoptotic (%)” value [6] was 70% and 71% and 49.33% and 79.12%. For the same compound, the “Population Healthy Nuclei (%)” value [6] was 53% and 43% and 45.16% and 48.13%, the “Population Hoechst High Intensity Objects (%)” value [6] was 10% and 7% and 0% and the “Population Membrane Permeable-Phenotype (%)” value [6] was 0% and 8.33% and 20%. For the same compound, the “Population Mitochondria Different-Phenotype (%)” value [6] was 53% and 30% and 44.05%, the “Population Mitotic Cells (%)” value [6] was 29% [middle of 4 runs] and the “Population Normal (%)” value [6] was 89% and 92% and 100%. The “Population Tubulin-Different-Phenotype (%)” value [6] was 89% and 85% and 58.33% and 77.78% and the “Total Cell Count” value [6] was 117 and 136 and 186 and 187.
